Tests used:
[1] = target: T1, Cannabinoid receptor 1 (Homo sapiens, UniProt P21554); assay: Allosteric antagonist activity against human CB1 receptor expressed in HEK293 cells membrane measured after 60 mins by [35S]GTPgammaS binding assay; type: functional, cell membranes
How it was run: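 Membranes from HEK293 cells expressing hCB1 are used in assay buffer (50 mM Tris, 3 mM MgCl2, 0.2 mM EGTA, 100 mM NaCl, 1 mg/ml BSA, pH 7.4). They are preincubated 10 min, then incubated 60 min at 30 °C with 30 μM GDP, 0.1 nM [35S]GTPγS, 100 nM CP55,940 and serially diluted compound (0.1% DMSO final). Nonspecific binding is set with 30 μM unlabeled GTPγS. Reactions are filtered. Data are normalized to CP55,940 alone and fitted by 3-parameter regression; mean of ≥3 experiments in duplicate.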

[2] = target: Cannabinoid receptor 2 (Homo sapiens) (UniProt P34972); assay: Agonist activity at human CB2 receptor CP55940-stimulated calcium mobilization at 10 uM incubated for 15 mins FLIPR assay relative to control; type: functional
How it was run: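 CB2 agonist screen in CHO-RD-HGA16 cells stably expressing human CB2, loaded with Calcium 5 dye for 45 min at 37 °C. Cells were pretreated 15 min with vehicle, then the test compound was added at a single concentration. Fluorescence was read on FLIPR every 1 s for 90 s (485/525 nm). Response is expressed as % of CP55,940 Emax.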

[3] = target: T1, Cannabinoid receptor 1; assay: Antagonist activity at N-terminal tagged human CB1 receptor transfected with HEK293 cells assessed as forskolin-stimulated cAMP level in presence of CP55940 by BRET assay; type: functional, cell-based
How it was run: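 HEK293 cells stably expressing hCB1 (3HA-tagged at Otago, untagged at RTI) are transiently transfected with the CAMYEL BRET cAMP sensor. Cells are serum-starved 30 min and given 5 μM coelenterazine H final. Compound dilutions are added together with 5 μM forskolin and 1 μM CP55,940. BRET (460/535) is read for about 20 min at 37 °C.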

[4] = target: T1, Cannabinoid receptor 1; assay: Allosteric antagonist activity at human CB1 receptor expressed in CHO-RD-HGA16 cells overexpressing Galpha16 assessed as inhibition of CP55940-stimulated calcium mobilization incubated for 15 mins FLIPR assay; type: functional, cell-based
[5] = target: Cannabinoid receptor 2 (Homo sapiens) (UniProt P34972); assay: Antagonist activity at human CB2 receptor CP55940-stimulated calcium mobilization incubated for 15 mins FLIPR assay; type: functional; parameters: concentration or dose not given beside the values
How it was run: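 CB2 antagonist screen in human CB2 CHO-RD-HGA16 cells loaded with Calcium 5 dye. Cells were pretreated 15 min at 37 °C with the test compound at a single concentration (10 μM), then challenged with CP55,940 at its EC80 during the FLIPR read (90 s, 485/525 nm). Response is expressed as % inhibition of the CP55,940 EC80 signal.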

[6] = target: T1, Cannabinoid receptor 1; assay: Agonist activity at human CB1 receptor CP55940-stimulated calcium mobilization at 10 uM incubated for 15 mins FLIPR assay relative to control; type: functional
[7] = Metabolic stability in rat liver microsomes assessed as clearance in presence of NADPH measured upto 45 mins by LC-MS/MS analysis; type: ADME, Microsome; details: 0.75 h
How it was run: (§1)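 Rat liver microsomes (0.5 mg/mL protein) in 100 mM potassium phosphate, pH 7.4, at 37 °C with 1 mM NADPH. Samples were taken at 0, 5, 15, 30 and 45 min, quenched with acetonitrile and analysed by LC/MS/MS. Half-life and clearance were derived from two independent experiments in duplicate.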

[8] = Metabolic stability in rat liver microsomes assessed as half life in presence of NADPH measured upto 45 mins by LC-MS/MS analysis; type: ADME, Microsome; details: 0.75 h; how it was run: as §1
[9] = target: Cannabinoid receptor 1 (Mus musculus, UniProt P47746); assay: Allosteric antagonist activity against mouse CB1 receptor in cerebellar membranes measured after 60 mins by [35S]GTPgammaS binding assay
Cannabinoid receptor 1 (Mus musculus, UniProt P47746), sequence (P47746 whole entry): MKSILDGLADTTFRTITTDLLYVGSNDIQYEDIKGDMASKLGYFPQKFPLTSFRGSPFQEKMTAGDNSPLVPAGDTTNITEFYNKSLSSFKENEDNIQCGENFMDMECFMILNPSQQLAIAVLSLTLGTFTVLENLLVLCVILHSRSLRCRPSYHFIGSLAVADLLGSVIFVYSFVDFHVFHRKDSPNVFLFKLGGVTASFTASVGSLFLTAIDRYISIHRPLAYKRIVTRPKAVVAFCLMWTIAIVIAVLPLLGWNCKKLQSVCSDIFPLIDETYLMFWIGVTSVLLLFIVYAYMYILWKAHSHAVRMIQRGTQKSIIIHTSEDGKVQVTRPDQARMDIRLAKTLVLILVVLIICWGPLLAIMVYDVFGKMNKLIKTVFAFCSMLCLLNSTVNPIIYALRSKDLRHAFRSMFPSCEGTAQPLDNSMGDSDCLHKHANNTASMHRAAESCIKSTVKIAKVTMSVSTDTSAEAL

Cannabinoid receptor 2 (Homo sapiens), sequence (P34972 whole entry): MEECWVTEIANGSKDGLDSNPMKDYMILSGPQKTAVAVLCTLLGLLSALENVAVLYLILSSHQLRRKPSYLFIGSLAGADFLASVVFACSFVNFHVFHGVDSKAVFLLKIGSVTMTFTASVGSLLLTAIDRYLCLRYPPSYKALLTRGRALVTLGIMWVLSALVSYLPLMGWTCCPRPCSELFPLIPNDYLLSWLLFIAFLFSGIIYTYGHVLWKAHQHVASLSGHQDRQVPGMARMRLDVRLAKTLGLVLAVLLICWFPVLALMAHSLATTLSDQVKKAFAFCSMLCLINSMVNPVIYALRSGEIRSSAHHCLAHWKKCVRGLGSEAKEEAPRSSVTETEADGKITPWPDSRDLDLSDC
T1 sequence (P21554 whole entry): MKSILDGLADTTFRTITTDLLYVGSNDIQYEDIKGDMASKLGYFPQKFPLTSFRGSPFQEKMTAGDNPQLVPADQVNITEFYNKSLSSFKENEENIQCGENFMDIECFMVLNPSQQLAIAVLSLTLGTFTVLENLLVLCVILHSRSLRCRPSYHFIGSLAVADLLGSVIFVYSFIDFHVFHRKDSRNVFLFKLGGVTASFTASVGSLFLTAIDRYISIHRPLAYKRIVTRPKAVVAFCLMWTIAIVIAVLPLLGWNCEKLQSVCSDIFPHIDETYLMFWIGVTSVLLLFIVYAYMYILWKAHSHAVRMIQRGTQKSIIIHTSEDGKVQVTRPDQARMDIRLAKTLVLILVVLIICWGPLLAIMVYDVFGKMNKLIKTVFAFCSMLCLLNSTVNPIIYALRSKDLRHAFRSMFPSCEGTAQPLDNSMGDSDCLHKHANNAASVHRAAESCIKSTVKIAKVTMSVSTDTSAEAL

SMILES | IC50 [1] [nM] | Emax [2] [%] | IC50 [3] [nM] | IC50 [4] [nM] | Activity [5] [%] | Emax [6] [%] | CLH [7] [µL/min/mg] | t1/2 [8] [min] | IC50 [9] [nM]
O=C(NCCc1cc(Cl)cc(Cl)c1)Nc1ccc(Cl)cc1 | 1740 | < 20 | 4370 | 24 | < 35 |  |  |  | 
COc1cccc(CCNC(=O)Nc2ccc(Cl)cc2)c1 | 12300 | < 20 | 7760 | 447 | < 35 | < 30 |  |  | 
O=C(NCCc1ccc(C(F)(F)F)cc1)Nc1ccc(Cl)cc1 |  | < 20 |  | 178 | < 35 | < 30 |  |  | 
Cc1cccc(CCNC(=O)Nc2ccc(Cl)cc2)c1 | 3020 | < 20 | 912 | 41.7 | < 35 | < 30 | 102 | 13.7 | 
O=C(NCCc1ccccc1C(F)(F)F)Nc1ccc(Cl)cc1 | 4270 | < 20 | 3240 | 126 | < 35 | < 30 |  |  | 
COc1cc(CCNC(=O)Nc2ccc(Cl)cc2)cc(OC)c1 |  | < 20 |  | 1070 | < 35 | < 30 |  |  | 
CN(C)c1ccc(CCNC(=O)Nc2ccc(Cl)cc2)cc1 |  | < 20 |  | 257 | < 35 | < 30 |  |  | 
O=C(NCCc1ccc(Cl)cc1)Nc1ccc(Cl)cc1 |  | < 20 |  | 162 | < 35 | < 30 |  |  | 
O=C(NCCc1ccccc1Cl)Nc1ccc(Cl)cc1 |  | < 20 |  | 229 | < 35 | < 30 |  |  | 
O=C(NCCc1ccc(-c2ccccc2)cc1)Nc1ccc(Cl)cc1 |  | < 20 |  | 871 | < 35 | < 30 |  |  | 
Cc1ccc(CCNC(=O)Nc2ccc(Cl)cc2)cc1C | 2570 | < 20 | 1150 | 47.9 | < 35 |  |  |  | 
O=C(NCCc1c(F)c(F)c(F)c(F)c1F)Nc1ccc(Cl)cc1 |  | < 20 |  | 32.4 | < 35 | < 30 |  |  | 
O=C(NCCc1ccc([N+](=O)[O-])cc1)Nc1ccc(Cl)cc1 | 2950 | < 20 | 1780 | 85.1 | < 35 | < 30 |  |  | 
O=C(NCCc1ccc(F)cc1)Nc1ccc(Cl)cc1 | 4370 | < 20 | 1700 | 105 | < 35 | < 30 |  |  | 891
COc1cc(CCNC(=O)Nc2ccc(Cl)cc2)ccc1O |  | < 20 |  | > 10000 | < 35 | < 30 |  |  | 
O=C(NCCc1cccc(OC(F)(F)F)c1)Nc1ccc(Cl)cc1 | 7940 | < 20 | 10700 | 93.3 | < 35 |  |  |  | 
O=C(NCCc1ccccc1F)Nc1ccc(Cl)cc1 |  | < 20 |  | 170 | < 35 | < 30 |  |  | 
COc1ccc(CCNC(=O)Nc2ccc(Cl)cc2)cc1 | 5620 | < 20 | 4170 | 214 | < 35 | < 30 |  |  | 3720
CN(C)c1cccc(CCNC(=O)Nc2ccc(Cl)cc2)c1 |  | < 20 |  | 1620 | < 35 | < 30 |  |  | 

SMILES | IC50 [1] [nM] | Emax [2] [%] | IC50 [3] [nM] | IC50 [4] [nM] | Activity [5] [%] | Emax [6] [%] | CLH [7] [µL/min/mg] | t1/2 [8] [min] | IC50 [9] [nM]
O=C(NCCc1cccc(F)c1)Nc1ccc(Cl)cc1 | 6760 | < 20 | 1350 | 51.3 | < 35 | < 30 |  |  | 
O=C(NCCc1c(F)cccc1Cl)Nc1ccc(Cl)cc1 |  | < 20 |  | 398 | < 35 | < 30 |  |  | 
CS(=O)(=O)c1ccc(CCNC(=O)Nc2ccc(Cl)cc2)cc1 |  | < 20 |  | > 10000 | < 35 | < 30 |  |  | 
O=C(NCCc1ccccc1)Nc1ccc(Cl)cc1 | 6760 | < 20 | 3470 | 186 | < 35 |  |  |  | 
Cc1ccc(CCNC(=O)Nc2ccc(Cl)cc2)cc1 | 13800 | < 20 | 2040 | 135 | < 35 | < 30 |  |  | 
Cc1cc(C)cc(CCNC(=O)Nc2ccc(Cl)cc2)c1 | 6610 | < 20 | 6610 | 28.8 | < 35 |  |  |  | 
O=C(NCCc1ccc(O)cc1)Nc1ccc(Cl)cc1 |  | < 20 |  | > 10000 | < 35 | < 30 |  |  | 
O=C(NCCc1ccc(N2CCCCC2)cc1)Nc1ccc(Cl)cc1 |  | < 20 |  | 912 | < 35 |  |  |  | 
O=C(NCCc1cccc(C(F)(F)F)c1)Nc1ccc(Cl)cc1 | 1290 | < 20 | 676 | 28.8 | < 35 | < 30 | 90 | 15.5 | 
O=C(NCCc1c(F)cc(F)cc1F)Nc1ccc(Cl)cc1 |  | < 20 |  | 79.4 | < 35 | < 30 |  |  | 
O=C(NCCc1cccc(Br)c1)Nc1ccc(Cl)cc1 | 3470 | < 20 | 724 | 32.4 | < 35 |  |  |  | 
COc1ccc(CCNC(=O)Nc2ccc(Cl)cc2)cc1OC | > 10000 | < 20 | > 10000 | 1780 | < 35 | < 30 |  |  | 
N#Cc1ccc(CCNC(=O)Nc2ccc(Cl)cc2)cc1 |  | < 20 |  | 437 | < 35 | < 30 |  |  | 
CC(C)(C)c1ccc(CCNC(=O)Nc2ccc(Cl)cc2)cc1 | > 10000 | < 20 | > 10000 | 537 | < 35 | < 30 |  |  | > 10000
COc1ccccc1CCNC(=O)Nc1ccc(Cl)cc1 |  | < 20 |  | 1580 | < 35 | < 30 |  |  | 
N#Cc1cccc(CCNC(=O)Nc2ccc(Cl)cc2)c1 | 832 | < 20 | 871 | 145 | < 35 |  |  |  | 
O=C(NCCc1ccc(Br)cc1)Nc1ccc(Cl)cc1 |  | < 20 |  | 148 | < 35 | < 30 |  |  | 
O=C(NCCc1ccc(Cl)cc1Cl)Nc1ccc(Cl)cc1 |  | < 20 |  | 166 | < 35 | < 30 |  |  | 

Source: ChEMBL document CHEMBL5042498, “Development of 3-(4-Chlorophenyl)-1-(phenethyl)urea Analogues as Allosteric Modulators of the Cannabinoid Type-1 Receptor: RTICBM-189 is Brain Penetrant and Attenuates Reinstatement of Cocaine-Seeking Behavior” (J Med Chem, 2022)
